Measurements as given in ChEMBL document CHEMBL3627646, “Synthesis and biological activity of amino acid derivatives of avarone and its model compound” (Bioorg Med Chem, 2015).
Values after ≈ are worked out from the molar mass of the structure shown. Active and inactive are the calls of the source. The rule behind the calls is not given here.

Test system: HeLa
Experiment: Cell cycle arrest in human HeLa cells assessed as reduction in G1 phase at 2 time IC50 after 24 hrs using propidium iodide staining by cytofluorometric analysis
Type: functional, cell-based
Conditions: not given
Procedure, shortened: (§1)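 Trypsinized, fixed in ice-cold 70% ethanol then held at −20 °C at least one week. Treated with RNase 100 µg/mL at 37 °C 30 min, stained with PI 40 µg/mL at least 30 min. Flow cytometry on ≥10,000 cells.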

Row | SMILES | Activity
1 | CC1=CCC[C@H]2[C@](C)(CC3=CC(=O)C=C(N[C@@H](C(=O)O)C(C)C)C3=O)[C@@H](C)CC[C@]12C | Active

Test system: HeLa
Experiment: Cell cycle arrest in human HeLa cells assessed as accumulation at G2/M phase after 24 hrs using propidium iodide staining by cytofluorometric analysis
Type: functional, cell-based
Conditions: not given
Procedure, shortened: as §1

Row | SMILES | Activity
2 | CC1=CCC[C@H]2[C@](C)(CC3=CC(=O)C=C(N[C@@H](C(=O)O)C(C)C)C3=O)[C@@H](C)CC[C@]12C | Dose-dependent effect

Test system: Aspergillus brasiliensis
Experiment: Antifungal activity against Aspergillus brasiliensis ATCC 16404 after 24 hrs by microbroth double dilution method
Type: functional
Conditions: ATCC 16404, 24 h

Row | SMILES | MIC [µM]
3 | CC1=CCC[C@H]2[C@](C)(CC3=CC(=O)C=C(N[C@@H](C(=O)O)C(C)C)C3=O)[C@@H](C)CC[C@]12C | 164 (≈ 70.2 µg/mL)

Test system: A549
Experiment: Cytotoxicity against human A549 cells assessed as cell survival after 72 hrs by MTT assay
Type: functional, cell-based
Conditions: A549, 72 h
Procedure, shortened: (§2)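 Cells seeded (HeLa 2000, MDA-MB-453 3000, others 5000 per well), treated 24 h later (K562 after 2 h). Five double-diluted final concentrations, 200–12.5 μM, from 10 mM DMSO stocks, in RPMI-1640 with 10% FBS, pH 7.2, 72 h. MTT 4 h at 37 °C, SDS added, A570 read next day. Survival relative to medium control; IC50 from survival curves; triplicate; cisplatin positive control.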

Row | SMILES | IC50 [µM]
4 | CC1=CCC[C@H]2[C@](C)(CC3=CC(=O)C=C(N[C@@H](C(=O)O)C(C)C)C3=O)[C@@H](C)CC[C@]12C | 23.8

Test system: Micrococcus flavus
Experiment: Antibacterial activity against Micrococcus flavus ATCC 10240 after 24 hrs by microbroth double dilution method
Type: functional
Conditions: ATCC 10240, 24 h
Procedure, shortened: (§3)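 Microbroth double dilution in Mueller Hinton broth; compound stock 10 mg/mL in DMSO serially halved across rows. Wells inoculated with 10 μL culture at 10^6 cells/mL, incubated 37 °C for 24 h. Amikacin row as positive control, DMSO row as negative control. MIC taken as lowest concentration inhibiting bacterial growth.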

Row | SMILES | MIC [µM]
5 | CC1=CCC[C@H]2[C@](C)(CC3=CC(=O)C=C(N[C@@H](C(=O)O)C(C)C)C3=O)[C@@H](C)CC[C@]12C | 91.3 (≈ 39.1 µg/mL)

Test system: Pseudomonas aeruginosa
Experiment: Antibacterial activity against Pseudomonas aeruginosa ATCC 9027 after 24 hrs by microbroth double dilution method
Type: functional
Conditions: ATCC 9027, 24 h
Procedure, shortened: as §3

Row | SMILES | MIC [µM]
6 | CC1=CCC[C@H]2[C@](C)(CC3=CC(=O)C=C(N[C@@H](C(=O)O)C(C)C)C3=O)[C@@H](C)CC[C@]12C | 91.3 (≈ 39.1 µg/mL)

Test system: HeLa
Experiment: Cell cycle arrest in human HeLa cells assessed as accumulation at sub-G1 phase after 24 hrs using propidium iodide staining by cytofluorometric analysis
Type: functional, cell-based
Conditions: not given
Procedure, shortened: as §1

Row | SMILES | Activity
7 | CC1=CCC[C@H]2[C@](C)(CC3=CC(=O)C=C(N[C@@H](C(=O)O)C(C)C)C3=O)[C@@H](C)CC[C@]12C | Dose-dependent effect

Test system: Proteus hauseri
Experiment: Antibacterial activity against Proteus hauseri ATCC 13315 after 24 hrs by microbroth double dilution method
Type: functional
Conditions: ATCC 13315, 24 h
Procedure, shortened: as §3

Row | SMILES | MIC [µM]
8 | CC1=CCC[C@H]2[C@](C)(CC3=CC(=O)C=C(N[C@@H](C(=O)O)C(C)C)C3=O)[C@@H](C)CC[C@]12C | 183 (≈ 78.1 µg/mL)

Test system: MRC5
Experiment: Cytotoxicity against human MRC5 cells assessed as cell survival after 72 hrs by MTT assay
Type: cell-based
Conditions: MRC5, 72 h
Procedure, shortened: as §2

Row | SMILES | IC50 [µM]
9 | CC1=CCC[C@H]2[C@](C)(CC3=CC(=O)C=C(N[C@@H](C(=O)O)C(C)C)C3=O)[C@@H](C)CC[C@]12C | 85.4

Test system: HeLa
Experiment: Cell cycle arrest in human HeLa cells assessed as reduction in G1 phase at IC50 after 24 hrs using propidium iodide staining by cytofluorometric analysis
Type: functional, cell-based
Conditions: not given
Procedure, shortened: as §1

Row | SMILES | Activity
10 | CC1=CCC[C@H]2[C@](C)(CC3=CC(=O)C=C(N[C@@H](C(=O)O)C(C)C)C3=O)[C@@H](C)CC[C@]12C | Active

Test system: HeLa
Experiment: Cytotoxicity against human HeLa cells assessed as cell survival after 72 hrs by MTT assay
Type: functional, cell-based
Conditions: not given
Procedure, shortened: as §2

Row | SMILES | IC50 [µM]
11 | CC1=CCC[C@H]2[C@](C)(CC3=CC(=O)C=C(N[C@@H](C(=O)O)C(C)C)C3=O)[C@@H](C)CC[C@]12C | 10.9

Test system: HeLa
Experiment: Cell cycle arrest in human HeLa cells assessed as accumulation at G2/M phase at IC50 after 24 hrs using propidium iodide staining by cytofluorometric analysis
Type: functional, cell-based
Conditions: not given
Procedure, shortened: as §1

Row | SMILES | Activity
12 | CC1=CCC[C@H]2[C@](C)(CC3=CC(=O)C=C(N[C@@H](C(=O)O)C(C)C)C3=O)[C@@H](C)CC[C@]12C | Active

Test system: K562
Experiment: Cytotoxicity against human K562 cells assessed as cell survival after 72 hrs by MTT assay
Type: functional, cell-based
Conditions: K562, 72 h
Procedure, shortened: as §2

Row | SMILES | IC50 [µM]
13 | CC1=CCC[C@H]2[C@](C)(CC3=CC(=O)C=C(N[C@@H](C(=O)O)C(C)C)C3=O)[C@@H](C)CC[C@]12C | 7.78

Test system: Clostridium sporogenes
Experiment: Antibacterial activity against Clostridium sporogenes ATCC 19404 after 24 hrs by microbroth double dilution method
Type: functional
Conditions: ATCC 19404, 24 h
Procedure, shortened: as §3

Row | SMILES | MIC [µM]
14 | CC1=CCC[C@H]2[C@](C)(CC3=CC(=O)C=C(N[C@@H](C(=O)O)C(C)C)C3=O)[C@@H](C)CC[C@]12C | 91.3 (≈ 39.1 µg/mL)

Test system: HeLa
Experiment: Cell cycle arrest in human HeLa cells assessed as accumulation at sub-G1 phase at IC50 after 24 hrs using propidium iodide staining by cytofluorometric analysis
Type: functional, cell-based
Conditions: not given
Procedure, shortened: as §1

Row | SMILES | Activity
15 | CC1=CCC[C@H]2[C@](C)(CC3=CC(=O)C=C(N[C@@H](C(=O)O)C(C)C)C3=O)[C@@H](C)CC[C@]12C | Active

Test system: Micrococcus luteus
Experiment: Antibacterial activity against Micrococcus luteus ATCC 4698 after 24 hrs by microbroth double dilution method
Type: functional
Conditions: ATCC 4698, 24 h
Procedure, shortened: as §3

Row | SMILES | MIC [µM]
16 | CC1=CCC[C@H]2[C@](C)(CC3=CC(=O)C=C(N[C@@H](C(=O)O)C(C)C)C3=O)[C@@H](C)CC[C@]12C | 22.9 (≈ 9.81 µg/mL)

Test system: MDA-MB-453
Experiment: Cytotoxicity against human MDA-MB-453 cells assessed as cell survival after 72 hrs by MTT assay
Type: functional, cell-based
Conditions: MDA-MB-453, 72 h
Procedure, shortened: as §2

Row | SMILES | IC50 [µM]
17 | CC1=CCC[C@H]2[C@](C)(CC3=CC(=O)C=C(N[C@@H](C(=O)O)C(C)C)C3=O)[C@@H](C)CC[C@]12C | 8.01

Test system: HeLa
Experiment: Cell cycle arrest in human HeLa cells assessed as accumulation at G2/M phase at 2 time IC50 after 24 hrs using propidium iodide staining by cytofluorometric analysis
Type: functional, cell-based
Conditions: not given
Procedure, shortened: as §1

Row | SMILES | Activity
18 | CC1=CCC[C@H]2[C@](C)(CC3=CC(=O)C=C(N[C@@H](C(=O)O)C(C)C)C3=O)[C@@H](C)CC[C@]12C | Active

Test system: Kocuria rhizophila
Experiment: Antibacterial activity against Kocuria rhizophila ATCC 9341 after 24 hrs by microbroth double dilution method
Type: functional
Conditions: ATCC 9341, 24 h
Procedure, shortened: as §3

Row | SMILES | MIC [µM]
19 | CC1=CCC[C@H]2[C@](C)(CC3=CC(=O)C=C(N[C@@H](C(=O)O)C(C)C)C3=O)[C@@H](C)CC[C@]12C | 1460 (≈ 626 µg/mL)

Test system: Artemia salina
Experiment: Cytotoxicity in Brine shrimp assessed as nauplii mortality after 24 hrs
Type: organism-based
Conditions: in vivo
Procedure, shortened: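 Artemia salina eggs hatched in aerated tap water with dried yeast at 18–20 °C under illumination for 48 h, and freshly hatched nauplii were used. Compounds in DMSO (0.01–1 mg) were added to 950 µL artificial seawater containing 10–20 nauplii, with 5% final DMSO. After 24 h under illumination at room temperature, dead and surviving nauplii were counted and statistically analysed.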

Row | SMILES | LC50 [ppm]
20 | CC1=CCC[C@H]2[C@](C)(CC3=CC(=O)C=C(N[C@@H](C(=O)O)C(C)C)C3=O)[C@@H](C)CC[C@]12C | 50.5

Test system: Candida albicans
Experiment: Antifungal activity against Candida albicans ATCC 10231 after 24 hrs by microbroth double dilution method
Type: functional
Conditions: ATCC 10231, 24 h

Row | SMILES | MIC [µM]
21 | CC1=CCC[C@H]2[C@](C)(CC3=CC(=O)C=C(N[C@@H](C(=O)O)C(C)C)C3=O)[C@@H](C)CC[C@]12C | < 2.88

Test system: Staphylococcus aureus
Experiment: Antibacterial activity against Staphylococcus aureus ATCC 6538 after 24 hrs by microbroth double dilution method
Type: functional
Conditions: ATCC 6538, 24 h
Procedure, shortened: as §3

Row | SMILES | MIC [µM]
22 | CC1=CCC[C@H]2[C@](C)(CC3=CC(=O)C=C(N[C@@H](C(=O)O)C(C)C)C3=O)[C@@H](C)CC[C@]12C | 22.9 (≈ 9.81 µg/mL)

Test system: Bacillus subtilis
Experiment: Antibacterial activity against Bacillus subtilis ATCC 6633 after 24 hrs by microbroth double dilution method
Type: functional
Conditions: ATCC 6633, 24 h
Procedure, shortened: as §3

Row | SMILES | MIC [µM]
23 | CC1=CCC[C@H]2[C@](C)(CC3=CC(=O)C=C(N[C@@H](C(=O)O)C(C)C)C3=O)[C@@H](C)CC[C@]12C | 91.3 (≈ 39.1 µg/mL)

Test system: Escherichia coli
Experiment: Antibacterial activity against Escherichia coli ATCC 25922 after 24 hrs by microbroth double dilution method
Type: functional
Conditions: ATCC 25922, 24 h
Procedure, shortened: as §3

Row | SMILES | MIC [µM]
24 | CC1=CCC[C@H]2[C@](C)(CC3=CC(=O)C=C(N[C@@H](C(=O)O)C(C)C)C3=O)[C@@H](C)CC[C@]12C | 22.9 (≈ 9.81 µg/mL)

Test system: Salmonella enterica
Experiment: Antibacterial activity against Salmonella enterica ATCC 13076 after 24 hrs by microbroth double dilution method
Type: functional
Conditions: ATCC 13076, 24 h
Procedure, shortened: as §3

Row | SMILES | MIC [µM]
25 | CC1=CCC[C@H]2[C@](C)(CC3=CC(=O)C=C(N[C@@H](C(=O)O)C(C)C)C3=O)[C@@H](C)CC[C@]12C | 183 (≈ 78.1 µg/mL)

Test system: not listed separately
Experiment: Cytotoxicity against human Fem-X cells assessed as cell survival after 72 hrs by MTT assay
Type: functional, cell-based
Conditions: not given
Procedure, shortened: as §2

Row | SMILES | IC50 [µM]
26 | CC1=CCC[C@H]2[C@](C)(CC3=CC(=O)C=C(N[C@@H](C(=O)O)C(C)C)C3=O)[C@@H](C)CC[C@]12C | 11.4

Test system: Saccharomyces cerevisiae
Experiment: Antifungal activity against Saccharomyces cerevisiae ATCC 9763 after 24 hrs by microbroth double dilution method
Type: functional
Conditions: ATCC 9763, 24 h

Row | SMILES | MIC [µM]
27 | CC1=CCC[C@H]2[C@](C)(CC3=CC(=O)C=C(N[C@@H](C(=O)O)C(C)C)C3=O)[C@@H](C)CC[C@]12C | 368 (≈ 157 µg/mL)

Test system: HeLa
Experiment: Cell cycle arrest in human HeLa cells assessed as accumulation at sub-G1 phase at 2 time IC50 after 24 hrs using propidium iodide staining by cytofluorometric analysis
Type: functional, cell-based
Conditions: not given
Procedure, shortened: as §1

Row | SMILES | Activity
28 | CC1=CCC[C@H]2[C@](C)(CC3=CC(=O)C=C(N[C@@H](C(=O)O)C(C)C)C3=O)[C@@H](C)CC[C@]12C | Active
